What was measured:
[1] = system: K562; experiment: Cytotoxicity against human K562 cells assessed as cell viability after 24 hrs by MTT assay; type: functional, cell-based; conditions: K562, 24 h
How it was run: (§1)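 Cells grown to about 50−70% confluence at 37 °C, 5% CO2, then exposed to compounds 24 h (DMSO vehicle control, cisplatin positive control). MTT (5 mg/mL stock) added for 4 h, formazan dissolved in DMSO, absorbance read at 570 nm. IC50 derived from percent viability; at least three independent experiments, mean ± SD.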

[2] = system: NCI-H1299; experiment: Cytotoxicity against human NCI-H1299 cells assessed as cell viability after 24 hrs by MTT assay; type: functional, cell-based; conditions: NCI-H1299, 24 h; how it was run: as §1
[3] = system: MDA-MB-231; experiment: Cytotoxicity against human MDA-MB-231 cells assessed as cell viability after 24 hrs by MTT assay; type: functional, cell-based; conditions: MDA-MB-231, 24 h; how it was run: as §1
[4] = system: DU-145; experiment: Cytotoxicity against human DU145 cells assessed as cell viability after 24 hrs by MTT assay; type: functional, cell-based; conditions: DU-145, 24 h; how it was run: as §1
[5] = system: LoVo; experiment: Cytotoxicity against human LoVo cells assessed as cell viability after 24 hrs by MTT assay; type: functional, cell-based; how it was run: as §1
[6] = Cytotoxicity against human SH-SY5Y cells assessed as cell viability after 24 hrs by MTT assay; type: functional, cell-based; how it was run: as §1
[7] = Cytotoxicity against human RWPE1 cells assessed as cell viability after 24 hrs by MTT assay; type: cell-based; conditions: RWPE-1, 24 h; how it was run: as §1
[8] = Cytotoxicity against human SKOV3 cells assessed as cell viability after 24 hrs by MTT assay; type: functional, cell-based; conditions: SK-OV-3, 24 h; how it was run: as §1
[9] = Cytotoxicity against human PC3 cells assessed as cell viability after 24 hrs by MTT assay; type: functional, cell-based; conditions: PC-3, 24 h; how it was run: as §1
[10] = Cytotoxicity against human HL60 cells assessed as cell viability after 24 hrs by MTT assay; type: functional, cell-based; conditions: HL-60, 24 h; how it was run: as §1
[11] = system: LNCaP; experiment: Cytotoxicity against human LNCAP cells assessed as cell viability after 24 hrs by MTT assay; type: functional, cell-based; how it was run: as §1
[12] = Cytotoxicity against human A172 cells assessed as cell viability after 24 hrs by MTT assay; type: functional, cell-based; conditions: A 172, 24 h; how it was run: as §1
[13] = Cytotoxicity against human T24 cells assessed as cell viability after 24 hrs by MTT assay; type: functional, cell-based; conditions: T-24, 24 h; how it was run: as §1
[14] = Cytotoxicity against human Saos2 cells assessed as cell viability after 24 hrs by MTT assay; type: functional, cell-based; conditions: SAOS-2, 24 h; how it was run: as §1

Compound `C=C1C[C@]23C[C@H]1CC[C@H]2[C@]1(C)CCCC(C)(C)[C@H]1C[C@H]3O` has an IC50 [1] of over 50 µM, an IC50 [2] of over 50 µM and an IC50 [3] of over 50 µM. It also gave an IC50 [4] of over 50 µM, an IC50 [5] of over 50 µM and an IC50 [6] of over 50 µM. It also gave an IC50 [7] of over 50 µM, an IC50 [8] of over 50 µM and an IC50 [9] of over 50 µM. It also gave an IC50 [10] of over 50 µM, an IC50 [11] of over 50 µM and an IC50 [12] of over 50 µM. It also gave an IC50 [13] of over 50 µM and an IC50 [14] of over 50 µM.
Work on `C[C@@H]1C(=O)[C@H]2C[C@]1(O)CC1=C2[C@]2(C)CCC[C@](C)(CO)[C@H]2CC1` yielded an IC50 [1] of over 50 µM, an IC50 [2] of over 50 µM and an IC50 [3] of over 50 µM. The IC50 [4] was over 50 µM, the IC50 [5] was over 50 µM and the IC50 [6] was over 50 µM. The IC50 [7] was over 50 µM, the IC50 [8] was over 50 µM and the IC50 [9] was over 50 µM. It also gave an IC50 [10] of over 50 µM, an IC50 [11] of over 50 µM and an IC50 [12] of over 50 µM. The IC50 [13] was over 50 µM and the IC50 [14] was over 50 µM.
Compound `C=C1[C@@H](O)[C@@]23CC[C@@H]4C(C)(C)CCC[C@@]4(C)[C@@H]2CC[C@@H]1[C@H]3O` has an IC50 [1] of over 50 µM, an IC50 [2] of over 50 µM and an IC50 [3] of over 50 µM. It also gave an IC50 [4] of over 50 µM, an IC50 [5] of over 50 µM and an IC50 [6] of over 50 µM. It also gave an IC50 [7] of over 50 µM, an IC50 [8] of over 50 µM and an IC50 [9] of over 50 µM. It also gave an IC50 [10] of over 50 µM, an IC50 [11] of over 50 µM and an IC50 [12] of over 50 µM. The IC50 [13] was over 50 µM and the IC50 [14] was over 50 µM.
`C[C@@H]1C(=O)[C@H]2C[C@]1(O)CC1=C2[C@]2(C)CCCC(C)(C)[C@H]2CC1` showed an IC50 [1] of over 50 µM, an IC50 [2] of over 50 µM and an IC50 [3] of over 50 µM. It also gave an IC50 [4] of over 50 µM, an IC50 [5] of over 50 µM and an IC50 [6] of over 50 µM. For the same compound, the IC50 [7] was over 50 µM, the IC50 [8] was over 50 µM and the IC50 [9] was over 50 µM. For the same compound, the IC50 [10] was over 50 µM, the IC50 [11] was over 50 µM and the IC50 [12] was over 50 µM. The IC50 [13] was over 50 µM and the IC50 [14] was over 50 µM.
In the case of `C=C1C(=O)[C@@]23CC[C@@H]4C(C)(C)CCC[C@@]4(C)[C@@H]2[C@@H](O)C[C@@H]1C3`, the IC50 [1] is reported as 1.5 µM, the IC50 [2] is reported as 2.6 µM and the IC50 [3] is reported as 4.8 µM. For the same compound, the IC50 [4] was 4.5 µM, the IC50 [5] was 1.4 µM and the IC50 [6] was 0.7 µM. It also gave an IC50 [7] of 5.2 µM, an IC50 [8] of 1.7 µM and an IC50 [9] of 1.9 µM. It also gave an IC50 [10] of 0.9 µM, an IC50 [11] of 2.5 µM and an IC50 [12] of 3.2 µM. The IC50 [13] was 2.1 µM and the IC50 [14] was 1.4 µM.
With `C[C@H]1C(=O)[C@@]23CC[C@@H]4[C@@](C)(C=O)CCC[C@@]4(C)C2=CC[C@]1(O)C3` the IC50 [1] was over 50 µM, the IC50 [2] was over 50 µM and the IC50 [3] was over 50 µM. It also gave an IC50 [4] of over 50 µM, an IC50 [5] of over 50 µM and an IC50 [6] of over 50 µM. The IC50 [7] was over 50 µM, the IC50 [8] was over 50 µM and the IC50 [9] was over 50 µM. The IC50 [10] was over 50 µM, the IC50 [11] was over 50 µM and the IC50 [12] was over 50 µM. The IC50 [13] was over 50 µM and the IC50 [14] was over 50 µM.
For `C=C1C(=O)[C@@]23CC[C@@H]4[C@@](C)(CO)CCC[C@@]4(C)C2=CC[C@@H]1C3`, the IC50 [1] was 13.8 µM, the IC50 [2] was 14.5 µM and the IC50 [3] was 32 µM. It also gave an IC50 [4] of 31 µM, an IC50 [5] of 11.2 µM and an IC50 [6] of 9.8 µM. For the same compound, the IC50 [7] was 39.3 µM, the IC50 [8] was 22.3 µM and the IC50 [9] was 21.5 µM. It also gave an IC50 [10] of 4.7 µM, an IC50 [11] of 16.3 µM and an IC50 [12] of 20.3 µM. It also gave an IC50 [13] of 17.7 µM and an IC50 [14] of 14 µM.
In the case of `C=C1[C@@H]2CC(=O)[C@H]3[C@]4(C)CCCC(C)(C)[C@H]4C[C@@H](O)[C@]3(C2)[C@@H]1O`, the IC50 [1] is reported as over 50 µM, the IC50 [2] is reported as over 50 µM and the IC50 [3] is reported as over 50 µM. It also gave an IC50 [4] of over 50 µM, an IC50 [5] of over 50 µM and an IC50 [6] of over 50 µM. For the same compound, the IC50 [7] was over 50 µM, the IC50 [8] was over 50 µM and the IC50 [9] was over 50 µM. For the same compound, the IC50 [10] was over 50 µM, the IC50 [11] was over 50 µM and the IC50 [12] was over 50 µM. For the same compound, the IC50 [13] was over 50 µM and the IC50 [14] was over 50 µM.
Compound `C[C@H]1C(=O)[C@@]23CC[C@@H]4[C@](C)(CO)CCC[C@@]4(C)C2=CC[C@]1(O)C3` has an IC50 [1] of over 50 µM, an IC50 [2] of over 50 µM and an IC50 [3] of over 50 µM. The IC50 [4] was over 50 µM, the IC50 [5] was over 50 µM and the IC50 [6] was over 50 µM. For the same compound, the IC50 [7] was over 50 µM, the IC50 [8] was over 50 µM and the IC50 [9] was over 50 µM. It also gave an IC50 [10] of over 50 µM, an IC50 [11] of over 50 µM and an IC50 [12] of over 50 µM. For the same compound, the IC50 [13] was over 50 µM and the IC50 [14] was over 50 µM.

Source: ChEMBL document CHEMBL3425440, “ent-Kaurane Diterpenoids from Chinese Liverworts and Their Antitumor Activities through Michael Addition As Detected in Situ by a Fluorescence Probe” (J Med Chem, 2015)
